The source of these data is ChEMBL document CHEMBL1250433, “Synthesis of 5-arylidene-2-amino-4-azolones and evaluation of their anticancer activity” (2010).

In general, GI50 refers to the concentration giving 50% growth inhibition. A high value points to less potent growth inhibition.

What all share (type): functional
The test system of one assay is CCRF-CEM. Kind of assay: Cytotoxicity against human CCRF-CEM cells. The following applies: for TGI: read-out: pTGI (converted). Put shortly:
(§1)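 Tested in the US National Cancer Institute 60 human tumour cell line screen. Dose-response parameters were calculated per cell line: GI50 (molar concentration giving 50% net growth inhibition), TGI (molar concentration giving total growth inhibition) and LC50 (molar concentration giving 50% net cell kill).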

Another assay relates to HL-60(TB). The assay can be described thus: Cytotoxicity against human HL-60(TB) cells. The following applies: for TGI: read-out: pTGI (converted). The procedure, abridged:
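Tested in the National Cancer Institute 60 human tumour cell line in vitro screen, which includes leukaemia lines. From the dose–response data, GI50 is the molar concentration giving 50% inhibition of net cell growth, TGI is total growth inhibition, and LC50 is 50% net cell kill. Values are expressed as Log GI50.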

In the next assay the test system is UO-31. The assay can be described thus: Cytotoxicity against human UO31 cells. The following applies: for TGI: read-out: pTGI (converted). Put shortly: as §1
A further assay relates to MCF7. The assay can be described thus: Cytotoxicity against human MCF7 cells. The following applies: for TGI: read-out: pTGI (converted). Put shortly: as §1
Another assay has as its system MDA-MB-435. Kind of assay: Cytotoxicity against human MDA-MB-435 cells. The following applies: for TGI: read-out: pTGI (converted). Put shortly:
as §1

The subject of the next assay is U-251. Kind of assay: Cytotoxicity against human U251 cells. Put shortly:
as §1

A further assay relates to HCT-15. Kind of assay: Cytotoxicity against human HCT15 cells. The procedure, abridged:
as §1

Another assay deals with K562. Kind of assay: Cytotoxicity against human K562 cells. The procedure, abridged:
as §1

A further assay concerns MOLT-4. The assay can be described thus: Cytotoxicity against human MOLT4 cells. The procedure, abridged:
as §1

Another assay relates to RPMI-8226. The assay can be described thus: Cytotoxicity against human RPMI8226 cells. The procedure, abridged:
as §1

The next assay concerns SR. Kind of assay: Cytotoxicity against human SR cells. The following applies: for TGI: read-out: pTGI (converted). Put shortly: as §1
The next assay relates to NCI-H23. Kind of assay: Cytotoxicity against human NCI-H23 cells. The following applies: for TGI: read-out: pTGI (converted). Put shortly: as §1
In another assay the test system is NCI-H460. The assay can be described thus: Cytotoxicity against human NCI-H460 cells. The following applies: for TGI: read-out: pTGI (converted). The procedure, abridged:
as §1

In the next assay the test system is OVCAR-3. The assay can be described thus: Cytotoxicity against human OVCAR-3 cells. The following applies: for TGI: read-out: pTGI (converted). The procedure, abridged: as §1
In another assay the test system is CAKI-1. The assay can be described thus: Cytotoxicity against human Caki1 cells. The following applies: for TGI: read-out: pTGI (converted). Put shortly: as §1
The next assay deals with RXF 393. The assay can be described thus: Cytotoxicity against human RXF393 cells. The procedure, abridged:
as §1

The test system of another assay is NCI/ADR-RES. The assay can be described thus: Cytotoxicity against human NCI/ADR-RES cells. Put shortly: as §1
The test system of the next assay is T47D. The assay can be described thus: Cytotoxicity against human T47D cells. The procedure, abridged: as §1
In a further assay the test system is SF-268. The assay can be described thus: Cytotoxicity against human SF268 cells. Put shortly:
as §1

The next assay relates to SF-295. Kind of assay: Cytotoxicity against human SF295 cells. Put shortly:
as §1

Another assay deals with SNB-75. Kind of assay: Cytotoxicity against human SNB75 cells. The procedure, abridged: as §1
In a further assay the test system is COLO 205. The assay can be described thus: Cytotoxicity against human COLO205 cells. The procedure, abridged: as §1
The next assay concerns HCC 2998. Kind of assay: Cytotoxicity against human HCC2998 cells. Put shortly:
as §1

For another assay, the system named is HCT-116. The assay can be described thus: Cytotoxicity against human HCT116 cells. Put shortly:
as §1

The next assay relates to KM12. Kind of assay: Cytotoxicity against human KM12 cells. Put shortly:
as §1

The subject of another assay is SW-620. The assay can be described thus: Cytotoxicity against human SW620 cells. The following applies: for TGI: read-out: pTGI (converted). The procedure, abridged: as §1
The test system of the next assay is M14. The assay can be described thus: Cytotoxicity against human M14 cells. Put shortly: as §1
The test system of the next assay is HOP-62. Kind of assay: Cytotoxicity against human HOP62 cells. The procedure, abridged: as §1
The subject of the next assay is OVCAR-4. The assay can be described thus: Cytotoxicity against human OVCAR4 cells. The procedure, abridged: as §1
A short description of assay [1]: Cytotoxicity against human 786-O cells. Put shortly: as §1
Another assay concerns SK-MEL-5. The assay can be described thus: Cytotoxicity against human SK-MEL-5 cells. The procedure, abridged: as §1
For the next assay, the system named is PC-3. Kind of assay: Cytotoxicity against human PC3 cells. The following applies: for TGI: read-out: pTGI (converted). The procedure, abridged:
as §1

As to `COc1cc(/C=C2\SC(Nc3ccc(O)cc3)=NC2=O)ccc1OCc1ccc(F)cc1`, the GI50 in the assay on CCRF-CEM is 200 nM; in the assay on HL-60(TB) it was 603 nM; in the assay on UO-31, 891 nM. For the same compound, the TGI with CCRF-CEM is 1150 nM; in the assay with HL-60(TB), 10200 nM; with UO-31, 28800 nM.
Take `O=C1N=C(Nc2ccc(O)cc2)S/C1=C\c1ccc(Cl)cc1`: the GI50 in the assay with MCF7 is 50.1 nM; in the assay on MDA-MB-435 it was 398 nM; in the assay on U-251 it was 490 nM; in the assay on HCT-15, 427 nM; in the assay on CCRF-CEM, 851 nM; in the assay on HL-60(TB), 437 nM. For the same compound, the GI50 in the assay with K562 was 257 nM; with MOLT-4 it was 603 nM; in the assay with RPMI-8226 it was 407 nM; in the assay with SR it was 145 nM; in the assay on NCI-H23 it was 562 nM; with NCI-H460, 977 nM. In addition, the GI50 in the assay on OVCAR-3 is 162 nM; in the assay on CAKI-1, 501 nM; in the assay with RXF 393, 117 nM. The TGI with MCF7 is 219 nM; in the assay on MDA-MB-435 it was 1660 nM; in the assay with HCT-15 (read-out: pTGI), more than 100000 nM; with CCRF-CEM, 10200 nM; in the assay with HL-60(TB), 10200 nM; in the assay with MOLT-4 (read-out: pTGI (converted)), 17000 nM. For the same compound, the TGI in the assay with RPMI-8226 (read-out: pTGI) is more than 100000 nM; with SR it was 525 nM; in the assay on NCI-H23, 3240 nM; with NCI-H460, 87100 nM; in the assay with OVCAR-3 it was 490 nM; in the assay on CAKI-1 it was 6460 nM. The TGI in the assay with RXF 393 (read-out: pTGI (converted)) was 3980 nM.
For `O=C1N=C(Nc2ccc(O)cc2)S/C1=C\c1ccc(F)cc1`, the GI50 in the assay with MCF7 was 35.5 nM; in the assay on MDA-MB-435 it was 31.6 nM; in the assay on NCI/ADR-RES, 631 nM; with T47D, 661 nM; with SF-268, 490 nM; in the assay on SF-295, 380 nM. Also, the GI50 in the assay on SNB-75 is 407 nM; in the assay with COLO 205 it was 631 nM; in the assay with HCC 2998 it was 562 nM; with HCT-116, 219 nM; in the assay with KM12 it was 132 nM; with SW-620, 525 nM. The GI50 in the assay on SR is 537 nM; with M14 it was 617 nM; with HOP-62, 427 nM; with NCI-H23 it was 372 nM; with NCI-H460 it was 263 nM; in the assay with OVCAR-3, 324 nM. Also, the GI50 was 832 nM with OVCAR-4, 309 nM in assay [1] (786-0), 479 nM with CAKI-1 and 955 nM in the assay with UO-31. Moreover, the TGI in the assay with MCF7 was 115 nM; with MDA-MB-435, 145 nM; with NCI/ADR-RES (read-out: pTGI (converted)) it was 3160 nM; in the assay on T47D (read-out: pTGI), more than 100000 nM; in the assay with SF-268 (read-out: pTGI (converted)), 4370 nM; in the assay with SF-295 (read-out: pTGI (converted)), 1910 nM. The TGI with SNB-75 (read-out: pTGI) was more than 100000 nM; in the assay with COLO 205 (read-out: pTGI), more than 100000 nM; in the assay on HCC 2998 (read-out: pTGI (converted)), 2140 nM; in the assay on HCT-116 (read-out: pTGI (converted)) it was 4370 nM; in the assay with KM12 (read-out: pTGI (converted)) it was 741 nM; with SW-620 it was more than 100000 nM. Moreover, the TGI in the assay on SR is more than 100000 nM; in the assay on M14 (read-out: pTGI (converted)), 11500 nM; in the assay on HOP-62 (read-out: pTGI (converted)) it was 13200 nM; with NCI-H23, 2090 nM; in the assay with NCI-H460, 955 nM; with OVCAR-3 it was 562 nM. In addition, the TGI in the assay with OVCAR-4 (read-out: pTGI) was more than 100000 nM; in [1] (786-0, read-out: pTGI (converted)), 10000 nM; with CAKI-1, 2450 nM; in the assay on UO-31 it was more than 100000 nM.
As to `O=C1N=C(Nc2cccc(O)c2)S/C1=C\C(Cl)=C/c1ccc([N+](=O)[O-])cc1`, the values for the GI50 in the assay with SW-620 and in the assay with OVCAR-3 were 832 nM and 372 nM, respectively. In addition, the TGI in the assay on SW-620 was 2630 nM; in the assay on OVCAR-3 it was 955 nM.
In the case of `O=C1N=C(Nc2cccc(O)c2)S/C1=C\c1ccc(Cl)cc1`, in the assay with OVCAR-3, the GI50 was 490 nM and the TGI was 2750 nM.
On to `CN(C1=NC(=O)/C(=C/c2cccc(Cl)c2Cl)S1)c1ccc(O)cc1`, for which, in the assay with SR, halving of growth (GI50) required 437 nM and the TGI was 2630 nM.
Compound `CN(C1=NC(=O)/C(=C/C(Cl)=C\c2ccc([N+](=O)[O-])cc2)S1)c1ccc(O)cc1` had a GI50 in the assay on SK-MEL-5 of less than 10 nM. The TGI in the assay on SK-MEL-5 (read-out: pTGI) is less than 10 nM.
Turning to `O=C1N=C(Nc2ccc(Cl)cc2)N/C1=C\c1ccc(Cl)cc1`, in the assay with PC-3, it took 380 nM to inhibit growth by half (GI50) and the TGI was 4370 nM.
Regarding `O=C1N=C(Nc2ccccc2Cl)N/C1=C\c1ccc(Cl)cc1Cl`, in the assay on HL-60(TB), the GI50 was 123 nM and the TGI is 1820 nM.
Take `O=C1N=C(Nc2cccc(Cl)c2)N/C1=C\c1cccc(F)c1`: in the assay on MOLT-4, the GI50 was 1050 nM.
Regarding `COc1ccc(CNC2=NC(=O)/C(=C/c3ccccc3Cl)N2)cc1`, in the assay with PC-3, halving of growth (GI50) required 91.2 nM and the TGI was 27500 nM.
Take `O=C1N=C(NCc2ccc(Cl)cc2)N/C1=C\c1c(Cl)cccc1Cl`: in the assay with CCRF-CEM, halving of growth (GI50) required 1070 nM and the TGI was 29500 nM.
In the case of `COc1ccc(/C=C2\SC(Nc3ccc(O)cc3)=NC2=O)cc1OC`, the GI50 with MDA-MB-435 is 407 nM; with K562, 398 nM. Moreover, the figures for the TGI with MDA-MB-435 and in the assay on K562 (read-out: pTGI (converted)) were 2040 nM and 6760 nM, respectively.
